Experimental findings from ChEMBL document CHEMBL4732101, “Novel quinolone-based potent and selective HDAC6 inhibitors: Synthesis, molecular modeling studies and biological investigation” (Eur J Med Chem, 2021) are described below.

The source made the active and inactive calls. The rule behind the calls is not given here.

Data set [1] concerns U-937. Kind of data set: Induction of apoptosis in human U-937 cells assessed as increase in PARP cleavage at 10 uM measured after 24 hrs by Western blot analysis. The class given is functional, cell-based. The procedure, abridged: (§1)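 HCT-116 or U937 cells treated at 10 µM for 12 and 24 h. […] Western blot used 40 µg total protein or 5 µg acid-extracted histone. Blots probed for cleaved PARP, acetylated tubulin, H3K9/14ac and Hsp90(AcLys294), normalized to GAPDH or H4. Compared with control cells by one-way ANOVA and Dunnett's test.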

Data set [2] in a line: Mutagenicity in Salmonella typhimurium TA98 at 5 to 230 uM measured after 90 mins in presence of rat liver S9 fraction by Ames test. Format: toxicity, subcellular. Conditions: salmonella enterica subsp. enterica serovar typhimurium, s9, 1.5 h, dose 5-230 µM.
The target in data set [3] is T1, Protein deacetylase HDAC6 (Homo sapiens) (UniProt Q9UBN7).
T1 sequence (whole entry): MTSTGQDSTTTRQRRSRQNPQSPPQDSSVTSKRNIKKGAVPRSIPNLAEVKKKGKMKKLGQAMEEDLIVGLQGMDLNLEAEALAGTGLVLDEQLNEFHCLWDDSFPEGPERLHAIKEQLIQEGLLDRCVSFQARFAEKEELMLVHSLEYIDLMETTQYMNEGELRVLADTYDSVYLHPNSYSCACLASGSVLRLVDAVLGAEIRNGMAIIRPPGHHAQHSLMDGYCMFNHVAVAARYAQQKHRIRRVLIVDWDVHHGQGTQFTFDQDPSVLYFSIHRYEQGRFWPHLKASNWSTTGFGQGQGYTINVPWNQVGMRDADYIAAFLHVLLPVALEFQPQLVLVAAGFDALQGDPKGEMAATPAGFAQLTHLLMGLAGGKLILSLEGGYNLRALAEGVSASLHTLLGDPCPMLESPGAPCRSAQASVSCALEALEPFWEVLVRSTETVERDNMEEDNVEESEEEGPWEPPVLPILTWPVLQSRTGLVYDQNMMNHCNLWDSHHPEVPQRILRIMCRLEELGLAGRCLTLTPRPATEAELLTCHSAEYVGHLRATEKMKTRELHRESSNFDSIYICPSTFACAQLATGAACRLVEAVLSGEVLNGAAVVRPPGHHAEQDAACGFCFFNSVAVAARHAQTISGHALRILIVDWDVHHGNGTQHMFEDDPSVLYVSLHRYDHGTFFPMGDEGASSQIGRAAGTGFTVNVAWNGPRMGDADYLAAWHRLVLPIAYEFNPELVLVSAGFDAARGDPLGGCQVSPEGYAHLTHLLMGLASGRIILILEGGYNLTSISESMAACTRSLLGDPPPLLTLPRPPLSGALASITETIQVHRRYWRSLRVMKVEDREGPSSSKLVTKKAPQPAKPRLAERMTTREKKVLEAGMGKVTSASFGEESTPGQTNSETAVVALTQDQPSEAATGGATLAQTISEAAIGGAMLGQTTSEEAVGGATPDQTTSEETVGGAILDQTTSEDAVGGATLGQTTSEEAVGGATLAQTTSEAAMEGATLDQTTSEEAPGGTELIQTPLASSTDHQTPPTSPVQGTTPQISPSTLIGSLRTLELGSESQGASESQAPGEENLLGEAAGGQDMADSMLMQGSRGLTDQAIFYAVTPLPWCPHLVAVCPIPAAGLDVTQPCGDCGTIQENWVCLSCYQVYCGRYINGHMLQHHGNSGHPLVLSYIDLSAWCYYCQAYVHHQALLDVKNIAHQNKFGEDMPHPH
Put plainly: Inhibition of HDAC6 in human U-937 cells assessed as increase in alpha-tubulin acetylation at 10 uM measured after 12 to 24 hrs by Western blot analysis relative to control. Format: cell-based. The conditions noted are these: time 12-24 hrs. The procedure, abridged: as §1
A general note: Immunoblotting shows a protein as a band on a membrane.

For data set [4], the target named is T1, Protein deacetylase HDAC6 (Homo sapiens). Kind of data set: Inhibition of HDAC6 in human HCT-116 cells assessed as increase in Hsp90(AcLys294) acetylation at 10 uM measured after 12 to 24 hrs by Western blot analysis. The conditions noted are these: time 12-24 hrs. Format: cell-based. In outline: as §1
In another data set the target is T2, Histone deacetylase 8 (Homo sapiens, UniProt Q9BY41).
T2 sequence (Q9BY41 whole entry): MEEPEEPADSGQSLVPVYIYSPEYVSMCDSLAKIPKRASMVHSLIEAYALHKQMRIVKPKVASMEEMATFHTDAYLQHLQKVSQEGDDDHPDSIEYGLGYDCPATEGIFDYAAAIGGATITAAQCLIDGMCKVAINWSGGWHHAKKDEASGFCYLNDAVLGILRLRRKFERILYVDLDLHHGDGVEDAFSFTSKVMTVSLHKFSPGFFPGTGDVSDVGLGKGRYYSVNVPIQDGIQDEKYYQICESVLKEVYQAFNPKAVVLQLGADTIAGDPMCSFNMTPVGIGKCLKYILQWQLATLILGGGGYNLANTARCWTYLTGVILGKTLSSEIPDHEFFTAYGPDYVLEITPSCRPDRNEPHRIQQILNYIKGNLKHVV
Kind of data set: Inhibition of recombinant human HDAC8 using Fluor-de-Lys as substrate measured after 1 hr by fluorescence assay.

The test system of data set [5] is U-937. Put plainly: Cytotoxicity against human U-937 cells assessed as reduction in cell proliferation at 50 uM measured after 48 hrs by MTT assay relative to control. The class given is functional. Further details: scale not given: the % may be the effect or the level left. The procedure, abridged: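 U937 cells grown in RPMI-1640 with 10% FBS, 2 mM L-glutamine and penicillin-streptomycin. 2.5×10^4 cells/well treated in triplicate at 50, 25, 10, 5 and 1 µM for 12, 24 or 48 h. MTT 0.5 mg/ml added for 3 h, plate centrifuged 5 min at 1200 rpm, crystals dissolved in isopropanol, A570 read. IC50 derived from the concentration series.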

A short description of data set [6]: Cytotoxicity against human PBMC cells assessed as reduction in cell viability at 90 uM measured after 24 to 48 hrs by GUAVA easyCyte cytometric method. The conditions noted are these: time 24-48 hrs. Format: cell-based. In outline: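 PBMCs seeded at 1.5 x10^6/mL in complete medium and exposed to 15, 45 or 90 µM test compound, or DMSO vehicle, for 24 h and 48 h. Percentage of viable cells determined by flow cytometry with ViaCount reagent.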

The nature of data set [7]: Stability of compound in pH 3 buffer assessed as parent compound remaining at 250 uM measured after 24 hrs by HPLC/UV/DAD method. Format: physicochemical. Conditions: read-out: Stabilty. In outline:
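10 mM DMSO stock diluted to 250 µM (2.5% DMSO) in 50 mM acetic acid, pH 3.0, and shaken 24 h at 25 °C. For solubility, samples filtered, diluted 1:2, quantified by HPLC-UV at 254 nm against a standard. For stability, percent remaining taken as the 24 h peak area over the T0 peak area. Triplicate analyses averaged.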

The subject of another data set is HCT-116. Kind of data set: Cytotoxicity against human HCT-116 cells assessed as reduction in cell viability measured after 48 hrs by MTT assay. Format: functional, cell-based. Conditions: HCT-116, 48 h. The procedure, abridged: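 HCT-116 cells grown in DMEM with 10% FBS, 2 mM L-glutamine and antibiotics. 2.5×10^4 cells/well treated in triplicate at 50, 25, 10, 5 and 1 µM for 12, 24 or 48 h. Then MTT 0.5 mg/ml for 3 h, supernatant removed, formazan dissolved in isopropanol, absorbance read at 570 nm. IC50 derived from the concentration series.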
On the technique in general: Formazan colour is commonly taken as a measure of viable cells.

The term IC50 denotes the concentration at which inhibition is half-maximal.

For the compound `CCN(CC)Cc1ccc(Cn2c(=O)c(OCc3ccc(C(=O)NO)cc3)c(-c3cccnc3)c3ccccc32)cc1`, the result in the data set with U-937 [1] was Active. For the same compound, the Activity entry in data set [2] is “Non-Toxic”; in the data set with U-937 [5], 60%; in data set [6] it was “Toxic”. The fold change (FC) in data set [3] was greater than 9. In addition, in [4], the inhibition entry was “Active”. The IC50 at Histone deacetylase 8 worked out at 490 nM; in the data set on HCT-116 it was 8.4 µM. In addition, at Histone deacetylase 8 (human, 1 h), the Kapp came out at 0.4 µM. Moreover, the remaining at 24 h, 250 µM in [7] is greater than 95%.
